dFosB activator: activators of mouse delta FosB homodimer. P13346. purified delta FosB, TAMRA-CDK5 oligo fluorescence polarization; percent of positive-control signal above neutral wells. activation, % at 25 µM. 0.99% of 340,000 active. AID 493131;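 active = mean activation above about 17%, with every replicate also reaching it, limit read from the data, passing the limit was not always enough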
CDK5 inh: blocks human CDK5/p35 kinase activity; Q00535+Q15078; AID 488839; Recombinant CDK5/p35, ADP-Glo luminescence, 60 min; inhibition, % at 10 µM; 0.01% of 330,000 active;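 active = highest replicate inhibition of at least 50% and at least 75% of replicates reaching 50%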;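 also: plate controls were DMSO neutral control for no effect and GW8510 at 10 µM for full effect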
Target sequence (Q00535 whole entry, looked up): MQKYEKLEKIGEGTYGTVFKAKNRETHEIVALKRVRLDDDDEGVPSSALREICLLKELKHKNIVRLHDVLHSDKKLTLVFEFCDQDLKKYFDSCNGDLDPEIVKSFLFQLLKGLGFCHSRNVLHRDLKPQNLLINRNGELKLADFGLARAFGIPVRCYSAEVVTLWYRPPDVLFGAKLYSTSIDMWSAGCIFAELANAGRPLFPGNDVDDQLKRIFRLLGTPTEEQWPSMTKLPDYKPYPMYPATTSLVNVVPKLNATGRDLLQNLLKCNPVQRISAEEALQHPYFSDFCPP
Target sequence (Q15078 whole entry, looked up): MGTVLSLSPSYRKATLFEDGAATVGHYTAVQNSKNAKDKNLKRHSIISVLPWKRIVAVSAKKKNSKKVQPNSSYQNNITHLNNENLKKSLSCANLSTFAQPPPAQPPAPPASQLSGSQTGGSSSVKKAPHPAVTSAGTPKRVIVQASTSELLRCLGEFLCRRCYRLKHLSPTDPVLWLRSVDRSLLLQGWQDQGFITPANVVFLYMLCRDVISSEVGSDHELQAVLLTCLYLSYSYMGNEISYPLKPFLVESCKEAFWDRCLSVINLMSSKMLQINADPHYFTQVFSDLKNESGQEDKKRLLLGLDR
Rtt109 Vps75: blocks Candida albicans Rtt109/Vps75 acetyltransferase activity; inhibition, % at 34.9 µM; purified Rtt109/Vps75, ThioGlo CoA-SH fluorescence, 4 h; Q5AAJ8; 0.16% of 330,000 active; AID 540336;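 active = inhibition of at least 50% in every replicate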
CAL PDZ FP-1: inhibitors of human CAL PDZ peptide binding; Q9HD26; purified CAL PDZ, TMR-peptide fluorescence polarization, 1 h; inhibition, % at 24.9 µM; 0.92% of 300,000 active; AID 602252;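 active = mean inhibition of at least 30% with at least half of replicates also reaching 30%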;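 also: 0% = DMSO neutral control and 100% = excess unlabeled competitor peptide PRC23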
DYRK1A inh: Dyrk1A (rat) kinase inhibition; inhibition, % at 12.5 µM; AID 504441; 0.43% of 310,000 active; Q63470; ADP-Glo luminescence, NFATc1 peptide; in the data active = inhibition above about 50%;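 also: plate controls were vehicle with enzyme for no effect and no enzyme for full effect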
CAL PDZ FP-2: inhibitors of human CAL PDZ peptide binding; Q9HD26; purified CAL PDZ, TMR-peptide fluorescence polarization, 1 h; inhibition, % at 20 µM; 0.02% of 330,000 active; AID 504414;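 active = highest replicate inhibition of at least 40%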;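 also: plate controls were DMSO neutral control wells for no effect and unlabeled competitor peptide control wells for full effect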
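material = purified tagged CAL PDZ domain construct (CerCALP) | buffer or medium = sodium phosphate/NaCl buffer pH 7.4 with TCEP, IgG, Thesit | reagent = TMR-labelled reporter peptide T*-PRC34 bound in PDZ groove | incubation = 1 h room-temperature incubation prior to read | measured by = fluorescence polarization (mP) | evaluation = percent inhibition from loss of millipolarization | control set = unlabelled peptide and DMSO controls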
* marks the source's active call; other numbers are inactive results; ? = inconclusive; . = not tested or not shown; + = active, no number. Sampled rows, rich in hits. Any-hit rate of the full collection: about 2.2%.

SMILES	dFosB activator	CDK5 inh	Rtt109 Vps75	CAL PDZ FP-1	DYRK1A inh	CAL PDZ FP-2
Cc1ccccc1N1C(S)=C(C#N)C(=O)NC1c1cccs1 (stereo not given)	-3.5	2.5	+	-3.0	8.3	-0.7
COc1ccccc1CNC(=S)NCc1ccc(F)cc1	-2.9	1.5	9.2	-1.2	6.2	-2.6
O=C(Nc1ccc(Cl)cn1)Nc1ccc(Cl)cn1	?	-1.8	.	47.4*	-2.1	-1.1
O=C(NNC(=O)c1ccccc1C(=O)O)c1ccc(O)cc1	4.3	-2.8	-1.2	-2.4	4.1	1.1
O=C(O)CCCCCN1C(=O)CCC1=O	-6.3	1.8	2.1	45.3*	0.4	.
C#CCOCCOCCOCCNc1nc(N2CCN(C(=O)[C@H](CCCN=C(N)N)n3cc(C(N)[C@@H](C)CC)nn3)CC2)nc(N2CCN(C(=O)[C@H](CCC(=O)O)n3cc([C@@H](N)CC(N)=O)nn3)CC2)n1 (stereo not given in full)	-3.8	2.2	0.2	-1.2	.	1.5
CCCCNC(=O)CCn1c(=O)c2cccn2c2ccc(F)cc21	-7.6	-1.3	1.2	-7.4	-4.6	-2.1
N#CC1=C(S)N(c2ccc(F)cc2)C(c2cccs2)NC1=O (stereo not given)	5.4	0.3	9.2	-3.0	3.4	.
COc1ccc2nc3oc(C(=O)NCc4cccs4)cc3cc2c1	59.8*	-1.6	-36.0	1.9	-1.7	-2.8
CCOC(=O)C1CCCN(C(=O)c2ccc3c(=O)n(Cc4ccccc4OC)c(=S)[nH]c3c2)C1 (stereo not given)	-17.8	-0.5	6.5	32.1*	4.2	-0.9
CC(Oc1ccc2ccc(=O)oc2c1)C(=O)NCCCn1ccnc1 (stereo not given)	0.9	-0.3	-5.2	-0.2	1.7	-1.0
COc1ccccc1CCNC(=O)CCn1c(=O)c2cccn2c2ccc(F)cc21	-7.8	-0.1	-0.1	-2.2	-4.2	0.0
C=CCNC(=S)NCc1ccccc1OC	-5.9	-1.1	0.1	69.9*	5.5	0.3
O=C1C=CC(c2ccccc2)(c2ccccc2)CC1	-4.8	-1.2	4.7	38.0*	.	0.4
COc1ccc(OC)c(/C=C/C(=O)OCC(=O)N2CCCCC2)c1	-6.0	0.4	-4.8	64.2*	.	-0.7
Cc1cc(C)c(NC(=O)CN2C(=O)NC3(CCCc4ccccc43)C2=O)c(Cl)c1 (stereo not given)	-3.8	-2.3	6.8	-2.4	1.7	-2.1
CCCc1cc(=O)oc2cc(C)cc(OCC(=O)NCc3cccnc3)c12	-13.1	1.1	-5.9	40.9*	14.4	-1.6
Nc1c2c(nc3ccc(Br)cc13)N(c1ccccc1)CC2	-30.5	-1.6	22.7	-5.5	-0.2	-0.9
CC(=O)Nc1ccc(C2=CC(=O)CC(C)(C)C2)cc1	0.4	0.2	-7.2	-1.4	7.3	0.3
CCOC(=O)c1c(C)n(-c2ccc(C)cc2)c2ccc(OCC(O)CNCC3CCCO3)cc12 (stereo not given)	29.6*	-1.0	64.3*	.	3.3	-2.2
CC(CCc1ccccn1)C(=O)C(C)CCc1ccccn1 (stereo not given)	-2.2	-1.8	-4.6	80.9*	-3.3	-0.6
COc1cc(C2C(C#N)=C(N)N(N(C)C)C3=C2C(=O)CC(C)(C)C3)cc(OC)c1OC (stereo not given)	-2.9	-0.6	-0.8	44.3*	-2.3	-0.9
COc1ccc(NC(=O)n2ncc3c(C)cccc32)cc1	-0.7	0.3	-6.2	62.0*	-0.8	.
COc1cc(-c2nnc(SCC(=O)O)n2-c2ccccc2)cc(OC)c1OC	6.8	0.0	11.0	68.9*	-3.0	.
O=C(NC1CCCN(c2ccc(C(F)(F)F)cn2)C1)c1cc(Cl)ccc1F (stereo not given)	14.7	0.0	-9.5	-7.6	5.9	-0.4
CC(=O)c1cccc(NC(=O)CCNC(=O)c2cccc(C)c2)c1	-3.0	1.1	-10.5	70.6*	4.7	-1.1
O=C(CC1C(=O)NCCN1Cc1cccc(F)c1)NC1CCCCCC1 (stereo not given)	-13.7	0.0	6.5	-2.3	-4.9	0.1
COc1ccc2oc(=Nc3cc(F)ccc3F)c(C(N)=O)cc2c1	11.3	-0.9	6.8	-4.5	-0.6	-0.1
